Reference: ChEMBL document CHEMBL1157203, “Synthesis and cytotoxic activity of gamma-aryl substituted alpha-alkylidene-gamma-lactones and alpha-alkylidene-gamma-lactams” (Bioorg Med Chem, 2008)
Several values for one entry are separate records, joined by “and”; a condition that tells them apart may be missing. Equal entries are not always repeated.

Columns and labels:
Type in all cases: functional, cell-based
NALM-6 = test: Cytotoxicity against human NALM6 cells after 48 hrs by MTT assay
Procedure, shortened: (§1)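 HL-60 (promyelocytic) and NALM-6 (lymphoblastic) cells grown in RPMI 1640 with 10% heat-inactivated FBS, streptomycin and penicillin, 37 °C, 5% CO2. Exponentially growing cells seeded at 8×10^3/well. Compounds prepared fresh from DMSO stocks and tested at 10^-7 to 10^-3 M for 46 h, then MTT 2 h. Formazan dissolved in 20% SDS/50% DMF pH 4.7, absorbance 562 and 630 nm. IC50 taken from concentration-response curves, means of at least 6 repeats ± SD.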

HL-60 = test: Cytotoxicity against human HL60 cells after 48 hrs by MTT assay; procedure, shortened: as §1
L1210 = test: Cytotoxicity against mouse L1210 cells after 48 hrs by tetrazolium dye method

| SMILES | IC50 (NALM-6; Homo sapiens, NALM-6, 48 h) | IC50 (HL-60; Homo sapiens, HL-60, 48 h) | IC50 (L1210; Mus musculus, L1210, 48 h) | IC50 (HL-60; hl-60) | IC50 (L1210; l1210) | IC50 (NALM-6; nalm-6) |
| --- | --- | --- | --- | --- | --- | --- |
| C=C1CC(c2ccccc2)N(C)C1=O (configuration not stated) | 553 µM | 989 µM | > 50 µM | – | – | – |
| C=C1C(=O)OC(c2ccc(Br)cc2)C1C (configuration not stated) | – | – | – | 41.8 µM and 5.05 µM | 7.5 µM and 1.55 µM | – |
| C=C1C(=O)OC(c2ccc(OC)cc2)C1C (configuration not stated) | – | – | – | 37.9 µM and 5.69 µM | 14.2 µM and 3.65 µM | 38.6 µM and 5.23 µM |
| C=C1CC(c2ccc(Br)cc2)N(C)C1=O (configuration not stated) | 141 µM | 220 µM | > 50 µM | – | – | – |
| C=C1CC(c2ccc(Br)cc2)OC1=O (configuration not stated) | 85.3 µM | 20.3 µM | 1.3 µM | – | – | – |
| CC(C)/C=C1\CC(c2ccccc2)N(C)C1=O (configuration not stated) | 351 µM | 81.3 µM | > 50 µM | – | – | – |
| C=C1CC(c2ccc(OC)cc2)N(C)C1=O (configuration not stated) | 523 µM | 611 µM | > 50 µM | – | – | – |
| C=C1CC(c2cccc3ccccc23)OC1=O (configuration not stated) | 3.86 µM | 4.42 µM | 4.3 µM | – | – | – |
| CC(C)/C=C1/CC(c2ccccc2)OC1=O (configuration not stated) | 483 µM | 159 µM | > 50 µM | – | – | – |
| C=C1C(=O)OC(c2ccccc2)C1C (configuration not stated) | 7.91 µM | 8.97 µM | – | 8.97 µM | 4 µM and 28 µM | 7.91 µM |
| O=C1OC(c2ccccc2)C/C1=C\c1ccccc1 (configuration not stated) | 497 µM | > 1000 µM | > 50 µM | – | – | – |
| C=C1CC(c2ccccc2)OC1=O (configuration not stated) | 9.13 µM | 36.9 µM | 1.4 µM | – | – | – |
